Data set [1] can be described thus: Inhibition of HIV integrase after 2 hrs by combined strand transfer assay. The arrangement: species or system Human immunodeficiency virus. In a few lines:
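Integrase (400 ng) was incubated 2 h at 37 °C with 30 nM pre-processed U5 LTR duplex substrate, one strand DIG-tagged and the other biotin-tagged. 3′-processing/strand-transfer products were captured on streptavidin plates and detected with anti-DIG-alkaline phosphatase and p-nitrophenyl phosphate.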

The subject of data set [2] is Human immunodeficiency virus. The experiment in a line: Antiviral activity against wild type HIV assessed as inhibition of p24 antigen production after 48 hrs by cell based luciferase reporter gene assay. Type of data set: functional, organism-based. The settings on record: Human immunodeficiency virus 1, 48 h.
The subject of data set [3] is Human immunodeficiency virus. In words: Antiviral activity against raltegravir-resistant HIV expressing integrase Q148H/G140S mutant infected in HEK293T cells after 48 hrs by luciferase reporter gene assay. The settings on record: Human immunodeficiency virus 1, HEK-293T. Format: functional, organism-based. In a few lines:
(§1)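 VSV-G-pseudotyped, env-deleted HIV-1 carrying luciferase in nef, made by cotransfecting 293T cells; integrase resistance mutations introduced by site-directed mutagenesis. 293T cells seeded 16 h before compound, preincubated with compound 4 h at 37 °C, then infected with virus giving about 10,000 luciferase light units without compound. Luciferase read 48 h post-infection.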
(Reporter assays use an easily measured gene product as a stand-in for the process of interest.)

Data set [4] has as its system Human immunodeficiency virus. The experiment in a line: Antiviral activity against raltegravir-resistant HIV expressing integrase N155H/E92Q mutant infected in HEK293T cells after 48 hrs by luciferase reporter gene assay. Format: functional, organism-based, HEK-293T. The method in brief:
as §1

Data set [5] has as its system Human immunodeficiency virus. The experiment in a line: Antiviral activity against wild type HIV assessed as inhibition of p24 antigen production after 48 hrs by cell based luciferase reporter gene assay in presence of 10% normal human serum. Type of data set: functional, organism-based. The settings on record: Human immunodeficiency virus 1, 48 h.
Data set [6] concerns Human immunodeficiency virus. In words: Antiviral activity against wild type HIV assessed as inhibition of p24 antigen production after 48 hrs by cell based luciferase reporter gene assay in presence of 50% normal human serum. The settings on record: Human immunodeficiency virus 1, 48 h. Type of data set: functional, organism-based.
Data set [7] has as its system Human immunodeficiency virus. The experiment in a line: Antiviral activity against raltegravir-resistant HIV expressing integrase Q148H/G140S mutant infected in HEK293T cells after 48 hrs by luciferase reporter gene assay in presence of 10% FBS. Format: functional, organism-based. The settings on record: Human immunodeficiency virus 1, HEK-293T. In a few lines:
as §1

For data set [8], the system named is Human immunodeficiency virus. The experiment in a line: Antiviral activity against raltegravir-resistant HIV expressing integrase N155H/E92Q mutant infected in HEK293T cells after 48 hrs by luciferase reporter gene assay in presence of 10% FBS. Type of data set: functional, organism-based. The settings on record: Human immunodeficiency virus 1, HEK-293T. In a few lines: as §1

Data set [9] can be described thus: Half life in microsomes. Format: ADME, Microsome.
[10] abbreviates: Human immunodeficiency virus 1, HEK-293T, 48 h, read-out: EC50.

In ChEMBL document CHEMBL1221310, “Discovery of potent HIV integrase inhibitors active against raltegravir resistant viruses” (Bioorg Med Chem Lett, 2010) one finds IC50, EC50 and half-life data, which are given here for 25 compounds.

For `CN1CCN(c2cc(N(C)C)cn3c(=O)c(O)c(-c4ncc(Cc5ccc(F)cc5)s4)nc23)C1=O`, the IC50 in data set [1] (read-out: IC50) is 90 nM. In addition, the 50% effective concentration (EC50) in data set [2] was 19.5 nM; in data set [3], 92.5 nM; in data set [4] (setting [10]), 32.5 nM.

Turning to `CC(C)N(C)C(=O)N(C)c1cc(N2CCOCC2)cn2c(=O)c(O)c(-c3ncc(Cc4ccc(F)cc4)s3)nc12`, the IC50 result in [1] is on record as “Not Active”. Also, the EC50 in [2] is 16.5 nM; in data set [3], 120 nM; in data set [4] (hek-293t), “Not Active”.

As for `O=C(c1cc(N2CCOCC2)cn2c(=O)c(O)c(-c3ncc(Cc4ccc(F)cc4)s3)nc12)N1CCCC1`, the IC50 in [1] (read-out: IC50) turned out to be 70 nM. For the same compound, the EC50 is 81 nM in data set [2], 1180 nM in data set [3] and 200 nM in data set [4] (setting [10]).

As for `O=C1CNCCN1c1cc(N2CCOCC2)cn2c(=O)c(O)c(-c3ncc(Cc4ccc(F)cc4)s3)nc12`, the half-maximal effective concentration (EC50) in [5] is 4 nM; in data set [6], 6.1 nM; in [7], 34.5 nM; in data set [8], 6.7 nM. This compound displayed a half-life in [9] of 52 min.

With `CN1CCN(c2cc(CN3CCOCC3)cn3c(=O)c(O)c(-c4ncc(Cc5ccc(F)cc5)s4)nc23)C1=O`, in data set [1] (read-out: IC50), the half-maximal inhibitory concentration (IC50) came to 25 nM. For the same compound, the EC50 in data set [2] is 3.5 nM; in [3], 243 nM; in [4] (setting [10]), 14.5 nM.

In the case of `CC1CN(C)CCN1c1cc(N2CCCOC2=O)c2nc(-c3ncc(Cc4ccc(F)cc4)s3)c(O)c(=O)n2c1` (stereo not drawn), the EC50 in data set [5] is 4.2 nM; in data set [6], 5.5 nM; in [7], 40.5 nM; in data set [8], 5.2 nM. The compound further registered a half-life in data set [9] of 18 min.

For the compound `CC(NC1CC1)c1cc(N2CCN(C)C2=O)c2nc(-c3ncc(Cc4ccc(F)cc4)s3)c(O)c(=O)n2c1` (stereo not drawn), the IC50 result in data set [1] is “Not Active”. Further, the results for the EC50 in data set [2], in data set [3] and in data set [4] (hek-293t) were 11.5 nM, 268 nM and “Not Active”, respectively.

`CN1CCN(c2cc(N3CCNCC3=O)cn3c(=O)c(O)c(-c4ncc(Cc5ccc(F)cc5)s4)nc23)C1=O`: the IC50 result in [1] was “Not Active”. Further, the EC50 was 27 nM in data set [2], 1100 nM in data set [3] and “Not Active” in [4] (hek-293t).

Regarding `O=C1OCCCN1c1cc(N2CCOCC2)cn2c(=O)c(O)c(-c3ncc(Cc4ccc(F)cc4)s3)nc12`, in data set [1], the IC50 entry is reported as “Not Active”. Moreover, the EC50 in [2] amounted to 4.3 nM; in data set [3] it was 16.5 nM; in data set [4] (setting [10]), 10.5 nM.

As to `O=c1c(O)c(-c2ncc(Cc3ccc(F)cc3)s2)nc2c(N3CCCS3(=O)=O)cc(N3CCOCC3)cn12`, the IC50 in [1] (read-out: IC50) was found to be 48 nM. Besides, the 50% effective concentration (EC50) in [2] was determined as 6.4 nM; in [3], 280 nM; in [4] (setting [10]), 49.5 nM.

On to `CN1CCN(c2cc(N3CCCOC3=O)c3nc(-c4ncc(Cc5ccc(F)cc5)s4)c(O)c(=O)n3c2)CC1`, for which the EC50 was 3.5 nM in [5], 6.6 nM in data set [6], 29.5 nM in [7] and 4.9 nM in data set [8]. Moreover, the half-life in data set [9] is 67.8 min.

Regarding `O=c1c(O)c(-c2ncc(Cc3ccc(F)cc3)s2)nc2c(Br)cc(N3CCOCC3)cn12`, the IC50 in data set [1] (read-out: IC50) worked out at 42 nM. The EC50 was 14 nM in data set [2], 2500 nM in [3] and 19 nM in data set [4] (setting [10]).

As for `CN1CCN(c2cc(N3CCOCC3)cn3c(=O)c(O)c(-c4ncc(Cc5ccc(F)cc5)s4)nc23)S1(=O)=O`, the half-maximal inhibitory concentration (IC50) in data set [1] (read-out: IC50) turned out to be 38 nM. Further, the EC50 in [2] amounted to 8.5 nM; in [3] it was 112 nM; in [4] (setting [10]), 18.5 nM.

For the compound `CC(C)N1CCN(c2cc(N3CCN(C)C3=O)c3nc(-c4ncc(Cc5ccc(F)cc5)s4)c(O)c(=O)n3c2)CC1`, the IC50 in data set [1] (read-out: IC50) was determined as 19 nM. Further, the EC50 in [2] is 6.8 nM; in data set [3] it was 21 nM; in data set [4] (setting [10]), 8.9 nM.

With `CC(c1cc(N2CCOCC2)cn2c(=O)c(O)c(-c3ncc(Cc4ccc(F)cc4)s3)nc12)N1CCCCC1` (stereo not drawn), the IC50 entry in [1] was “Not Active”. Besides, the EC50 in [2] is 110 nM; in data set [3], 5500 nM; in data set [4] (hek-293t), “Not Active”.

Consider `CC(O)c1cc(N2CCOCC2)cn2c(=O)c(O)c(-c3ncc(Cc4ccc(F)cc4)s3)nc12` (stereo not drawn), for which the half-inhibitory concentration (IC50) result in data set [1] is “Not Active”. Further, the EC50 is 10.5 nM in data set [2], 800 nM in [3] and “Not Active” in data set [4] (hek-293t).

For the compound `O=C1OCCN1c1cc(N2CCOCC2)cn2c(=O)c(O)c(-c3ncc(Cc4ccc(F)cc4)s3)nc12`, in data set [1] (read-out: IC50), the IC50 is 26 nM. Moreover, the values for the EC50 in data set [2], in data set [3] and in data set [4] (setting [10]) were 7.1 nM, 108 nM and 25 nM, respectively.

With `O=C1CCCN1c1cc(N2CCOCC2)cn2c(=O)c(O)c(-c3ncc(Cc4ccc(F)cc4)s3)nc12`, the IC50 entry in data set [1] was “Not Active”. Besides, the values for the EC50 in data set [2], in [3] and in data set [4] (hek-293t) were 21 nM, 335 nM and “Not Active”, respectively.

In the case of `CN1CCN(c2cc(N3CCOCC3)cn3c(=O)c(O)c(-c4ncc(Cc5ccc(F)cc5)s4)nc23)C1=O`, the 50% inhibitory concentration (IC50) in data set [1] (read-out: IC50) amounted to 47 nM. Moreover, the EC50 in data set [2] worked out at 24 nM; in [3] it was 71 nM; in [4] (setting [10]), 10 nM.

Consider `O=c1c(O)c(-c2ncc(Cc3ccc(F)cc3)s2)nc2ccc(N3CCOCC3)cn12`, for which the IC50 in data set [1] (read-out: IC50) was 20 nM. Further, the EC50 in [2] turned out to be 32 nM; in [3], 3000 nM; in data set [4] (setting [10]), 74.5 nM.

For the compound `CN1CCCN(c2cc(N3CCOCC3)cn3c(=O)c(O)c(-c4ncc(Cc5ccc(F)cc5)s4)nc23)C1=O`, in data set [1], the concentration for half-maximal inhibition (IC50) result is on record as “Not Active”. The EC50 worked out at 11.5 nM in data set [2], 34 nM in data set [3] and 21.5 nM in [4] (setting [10]).

Turning to `CC(C)N1CCN(c2cc(N3CCOCC3)cn3c(=O)c(O)c(-c4ncc(Cc5ccc(F)cc5)s4)nc23)C1=O`, the IC50 in [1] (read-out: IC50) came to 19 nM. The concentration for a half-maximal effect (EC50) in data set [2] stood at 7.5 nM; in [3], 18 nM; in [4] (setting [10]) it was 9.7 nM.

In the case of `CC(C)N(C)C(=O)Nc1cc(N2CCOCC2)cn2c(=O)c(O)c(-c3ncc(Cc4ccc(F)cc4)s3)nc12`, the IC50 entry in [1] is “Not Active”. In addition, the EC50 in [2] was 22 nM; in data set [3], greater than 10000 nM; in data set [4] (hek-293t) it was “Not Active”.

Regarding `COc1cc(N2CCOCC2)cn2c(=O)c(O)c(-c3ncc(Cc4ccc(F)cc4)s3)nc12`, the half-inhibitory concentration (IC50) entry in data set [1] was “Not Active”. The EC50 in [2] was 100 nM; in data set [3], 5900 nM; in data set [4] (hek-293t), “Not Active”.

On to `CC(=O)c1cc(N2CCOCC2)cn2c(=O)c(O)c(-c3ncc(Cc4ccc(F)cc4)s3)nc12`, for which the half-maximal inhibitory concentration (IC50) in [1] (read-out: IC50) is 15 nM. For the same compound, the EC50 was 9.5 nM in data set [2], 885 nM in data set [3] and “Not Active” in data set [4] (hek-293t).

As usually defined, the IC50 is the concentration that gives 50% inhibition. The term EC50 denotes the concentration needed to bring the measured effect to its halfway point. The term half-life denotes how long it takes for the measured level to halve. Read a high half-life as slow decline.
